Measurements published in ChEMBL document CHEMBL3608301, “Phenolic Compounds from Atriplex littoralis and Their Radiation-Mitigating Activity” (J Nat Prod, 2015).

How the values were obtained:
[1] = tested on: PBL; test: Toxicity in 2-Gy gamma irradiated human PBL assessed as cytokinesis-block proliferation index at 1 uM treated for 2 to 19 hrs followed by compound washout measured after 72 hrs (reference value: 1.6 +/- 0.1); assay type: cell-based
[2] = tested on: PBL; test: Toxicity in 2-Gy gamma irradiated human PBL assessed as cytokinesis-block proliferation index at 2 uM treated for 2 to 19 hrs followed by compound washout measured after 72 hrs (reference value: 1.6 +/- 0.1); assay type: cell-based
[3] = tested on: PBL; test: Toxicity in 2-Gy gamma irradiated human PBL assessed as cytokinesis-block proliferation index at 4 uM treated for 2 to 19 hrs followed by compound washout measured after 72 hrs (reference value: 1.6 +/- 0.1); assay type: cell-based
[4] = tested on: PBL; test: Radioprotective activity in 2-Gy gamma irradiated human PBL assessed as binucleated cells with micronuclei at 1 uM treated for 2 to 19 hrs followed by compound washout measured after 72 hrs by cytochalasin-B-blocked micronucleus assay (reference value: 15.5 +/- 0.6%); assay type: functional
Summary of the method: (§1)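 Venous blood from five healthy male volunteers was γ-irradiated at 2 Gy (0.45 Gy/min) at room temperature and cultured. Compounds (0.8−7.4 μM final) were added 2 to 19 h after irradiation, at 37 °C. Cultures were then rinsed and moved to fresh RPMI 1640 for 72 h. Cytokinesis-block micronucleus assay: ≥1000 binucleated cells scored per sample (Countryman–Heddle criteria). Controls were non-treated irradiated cultures; one-way ANOVA with Tukey test.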

[5] = tested on: PBL; test: Radioprotective activity in 2-Gy gamma irradiated human PBL assessed as binucleated cells with micronuclei at 2 uM treated for 2 to 19 hrs followed by compound washout measured after 72 hrs by cytochalasin-B-blocked micronucleus assay (reference value: 15.5 +/- 0.6%); assay type: functional; summary of the method: as §1
[6] = tested on: PBL; test: Radioprotective activity in 2-Gy gamma irradiated human PBL assessed as binucleated cells with micronuclei at 4 uM treated for 2 to 19 hrs followed by compound washout measured after 72 hrs by cytochalasin-B-blocked micronucleus assay (reference value: 15.5 +/- 0.6%); assay type: functional; summary of the method: as §1
[7] = tested on: PBL; test: Radioprotective activity in 2-Gy gamma irradiated human PBL assessed as incidence of micronuclei in 1000 binucleated cells at 1 uM treated for 2 to 19 hrs followed by compound washout measured after 72 hrs by cytochalasin-B-blocked micronucleus assay (reference value: 183 +/- 9.6); assay type: functional; summary of the method: as §1
[8] = tested on: PBL; test: Radioprotective activity in 2-Gy gamma irradiated human PBL assessed as incidence of micronuclei in 1000 binucleated cells at 2 uM treated for 2 to 19 hrs followed by compound washout measured after 72 hrs by cytochalasin-B-blocked micronucleus assay (reference value: 183 +/- 9.6); assay type: functional; summary of the method: as §1
[9] = tested on: PBL; test: Radioprotective activity in 2-Gy gamma irradiated human PBL assessed as incidence of micronuclei in 1000 binucleated cells at 4 uM treated for 2 to 19 hrs followed by compound washout measured after 72 hrs by cytochalasin-B-blocked micronucleus assay (reference value: 183 +/- 9.6); assay type: functional; summary of the method: as §1
[10] = tested on: PBL; test: Radioprotective activity in 2-Gy gamma irradiated human PBL assessed as incidence of micronuclei in binucleated cells at 1 uM treated for 2 to 19 hrs followed by compound washout measured after 72 hrs by cytochalasin-B-blocked micronucleus assay (reference value: 1.2 +/- 0.03); assay type: functional; summary of the method: as §1
[11] = tested on: PBL; test: Radioprotective activity in 2-Gy gamma irradiated human PBL assessed as incidence of micronuclei in binucleated cells at 2 uM treated for 2 to 19 hrs followed by compound washout measured after 72 hrs by cytochalasin-B-blocked micronucleus assay (reference value: 1.2 +/- 0.03); assay type: functional; summary of the method: as §1
[12] = tested on: PBL; test: Radioprotective activity in 2-Gy gamma irradiated human PBL assessed as incidence of micronuclei in binucleated cells at 4 uM treated for 2 to 19 hrs followed by compound washout measured after 72 hrs by cytochalasin-B-blocked micronucleus assay (reference value: 1.2 +/- 0.03); assay type: functional; summary of the method: as §1
[13] = tested on: PBL; test: Radioprotective activity in 2-Gy gamma irradiated human PBL assessed as frequency of micronuclei at 1 uM treated for 2 to 19 hrs followed by compound washout measured after 72 hrs by cytochalasin-B-blocked micronucleus assay relative to control; assay type: functional; summary of the method: as §1
[14] = tested on: PBL; test: Radioprotective activity in 2-Gy gamma irradiated human PBL assessed as frequency of micronuclei at 2 uM treated for 2 to 19 hrs followed by compound washout measured after 72 hrs by cytochalasin-B-blocked micronucleus assay relative to control; assay type: functional; summary of the method: as §1
[15] = tested on: PBL; test: Radioprotective activity in 2-Gy gamma irradiated human PBL assessed as frequency of micronuclei at 4 uM treated for 2 to 19 hrs followed by compound washout measured after 72 hrs by cytochalasin-B-blocked micronucleus assay relative to control; assay type: functional; summary of the method: as §1
[16] = tested on: PBL; test: Toxicity in 2-Gy gamma irradiated human PBL assessed as cytokinesis-block proliferation index at 4.7 uM treated for 2 to 19 hrs followed by compound washout measured after 72 hrs (reference value: 1.6 +/- 0.1); assay type: cell-based
[17] = tested on: PBL; test: Radioprotective activity in 2-Gy gamma irradiated human PBL assessed as binucleated cells with micronuclei at 4.7 uM treated for 2 to 19 hrs followed by compound washout measured after 72 hrs by cytochalasin-B-blocked micronucleus assay (reference value: 15.5 +/- 0.6%); assay type: functional
[18] = tested on: PBL; test: Radioprotective activity in 2-Gy gamma irradiated human PBL assessed as incidence of micronuclei in 1000 binucleated cells at 4.7 uM treated for 2 to 19 hrs followed by compound washout measured after 72 hrs by cytochalasin-B-blocked micronucleus assay (reference value: 183 +/- 9.6); assay type: functional
[19] = tested on: PBL; test: Radioprotective activity in 2-Gy gamma irradiated human PBL assessed as incidence of micronuclei in binucleated cells at 4.7 uM treated for 2 to 19 hrs followed by compound washout measured after 72 hrs by cytochalasin-B-blocked micronucleus assay (reference value: 1.2 +/- 0.03); assay type: functional
[20] = tested on: PBL; test: Radioprotective activity in 2-Gy gamma irradiated human PBL assessed as frequency of micronuclei at 4.7 uM treated for 2 to 19 hrs followed by compound washout measured after 72 hrs by cytochalasin-B-blocked micronucleus assay relative to control; assay type: functional
[21] = tested on: PBL; test: Toxicity in 2-Gy gamma irradiated human PBL assessed as cytokinesis-block proliferation index at 3 uM treated for 2 to 19 hrs followed by compound washout measured after 72 hrs (reference value: 1.6 +/- 0.1); assay type: cell-based
[22] = tested on: PBL; test: Radioprotective activity in 2-Gy gamma irradiated human PBL assessed as binucleated cells with micronuclei at 3 uM treated for 2 to 19 hrs followed by compound washout measured after 72 hrs by cytochalasin-B-blocked micronucleus assay (reference value: 15.5 +/- 0.6%); assay type: functional; summary of the method: as §1
[23] = tested on: PBL; test: Radioprotective activity in 2-Gy gamma irradiated human PBL assessed as incidence of micronuclei in 1000 binucleated cells at 3 uM treated for 2 to 19 hrs followed by compound washout measured after 72 hrs by cytochalasin-B-blocked micronucleus assay (reference value: 183 +/- 9.6); assay type: functional; summary of the method: as §1
[24] = tested on: PBL; test: Radioprotective activity in 2-Gy gamma irradiated human PBL assessed as incidence of micronuclei in binucleated cells at 3 uM treated for 2 to 19 hrs followed by compound washout measured after 72 hrs by cytochalasin-B-blocked micronucleus assay (reference value: 1.2 +/- 0.03); assay type: functional; summary of the method: as §1
[25] = tested on: PBL; test: Radioprotective activity in 2-Gy gamma irradiated human PBL assessed as frequency of micronuclei at 3 uM treated for 2 to 19 hrs followed by compound washout measured after 72 hrs by cytochalasin-B-blocked micronucleus assay relative to control; assay type: functional; summary of the method: as §1

## COc1cc(-c2oc3cc(O)c(OC)c(O)c3c(=O)c2O[C@@H]2O[C@H](CO)[C@@H](O)[C@H](O)[C@H]2O)ccc1O
[1]
  Activity: 1.6
[2]
  Activity: 1.6
[3]
  Activity: 1.6
[4]
  Activity: 12.1%
[5]
  Activity: 11.7%
[6]
  Activity: 12.3%
[7]
  Activity: 141.8
[8]
  Activity: 139.3
[9]
  Activity: 148
[10]
  Activity: 1.2
[11]
  Activity: 1.2
[12]
  Activity: 1.2
[13]
  Activity: 77.5%
[14]
  Activity: 76.1%
[15]
  Activity: 80.9%

## NCCCNCCSP(=O)(O)O [AMIFOSTINE]
[16]
  Activity: 1.6
[17]
  Activity: 13.9%
[18]
  Activity: 166
[19]
  Activity: 1.2
[20]
  Activity: 90.7%

## CO[C@@]12[C@H](COC(N)=O)C3=C(C(=O)C(C)=C(N)C3=O)N1C[C@@H]1N[C@@H]12 [MITOMYCIN]
[21]
  Activity: 1.6
[22]
  Activity: 17.9%
[23]
  Activity: 226.1
[24]
  Activity: 1.3
[25]
  Activity: 123.5%
